Measured values: ChEMBL document CHEMBL1124368 (J Med Chem, 1989)

system: Mus musculus; assay: Mean of weight gain from day 0 to day 24 at a dose of 3.125 mg/kg/day of compound; type: functional; set-up: unit not given here; conditions: not given
Outline: (§1)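 M5076 reticulum cell sarcoma: 10⁶ cells implanted im into the left leg of female BDF₁ mice (groups of five) on day 0. Drug in 10–20% DMSO in arachis oil was given ip daily on days 1–17. Weight change is the mean weight gain from day 0 to day 24.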

Compound	Weight change
CCc1nc(N)nc(N)c1-c1ccc(NCc2ccc(Cl)cc2)c([N+](=O)[O-])c1	3.2
CCc1nc(N)nc(N)c1-c1ccc(NCc2ccc(OC)c(OC)c2)c([N+](=O)[O-])c1	1
CCc1nc(N)nc(N)c1-c1ccc(NC)c([N+](=O)[O-])c1	4.3
CCc1nc(N)nc(N)c1-c1ccc(NCc2ccc(C(F)(F)F)cc2)c([N+](=O)[O-])c1	3.4
CCc1nc(N)nc(N)c1-c1ccc(NCc2ccccc2)c([N+](=O)[O-])c1	2.2
CCc1nc(N)nc(N)c1-c1ccc(NCc2ccc(OC)cc2)c([N+](=O)[O-])c1	4.1

system: Mus musculus; assay: Tumor volume in 24 days after tumor implantation at a dose of 6.25 mg/kg/day; type: functional; conditions: not given
Outline: (§2)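 10⁶ M5076 reticulum cell sarcoma cells were injected im into the left leg of female BDF₁ mice, five per group, on day 0. Compound in 10–20% DMSO/arachis oil was dosed ip daily on days 1–17. Tumor volumes (mm³) were recorded on days 12, 16, 20 and 24 after implantation, with NM marking a tumor that could not be measured.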

Compound	Tumor volume
CCc1nc(N)nc(N)c1-c1ccc(NCc2ccc(Cl)cc2)c([N+](=O)[O-])c1	597 mm**3
CCc1nc(N)nc(N)c1-c1ccc(NCc2ccc(OC)c(OC)c2)c([N+](=O)[O-])c1	324 mm**3
CCc1nc(N)nc(N)c1-c1ccc(NC)c([N+](=O)[O-])c1	805 mm**3
CCc1nc(N)nc(N)c1-c1ccc(NCc2ccc(C(F)(F)F)cc2)c([N+](=O)[O-])c1	454 mm**3
CCc1nc(N)nc(N)c1-c1ccc(NCc2ccccc2)c([N+](=O)[O-])c1	932 mm**3
CCc1nc(N)nc(N)c1-c1ccc(NCc2ccc(OC)cc2)c([N+](=O)[O-])c1	875 mm**3

system: Mus musculus; assay: Tumor volume in 16 days after tumor implantation at a dose of 3.125 mg/kg/day of compound; type: functional; conditions: not given; outline: as §2

Compound	Tumor volume
CCc1nc(N)nc(N)c1-c1ccc(NCc2ccc(C(F)(F)F)cc2)c([N+](=O)[O-])c1	291 mm**3
CCc1nc(N)nc(N)c1-c1ccc(NCc2ccc(OC)cc2)c([N+](=O)[O-])c1	306 mm**3

system: Mus musculus; assay: Ratio of tumor volume of test(T) animals compared to control(C) animals x 100 T/C(%)] at a dose of 12.50 mg/kg/day; type: functional; conditions: not given
Outline: (§3)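 M5076 reticulum cell sarcoma: 10⁶ cells implanted im into the left leg of female BDF₁ mice (groups of five) on day 0. Treatment was ip, daily on days 1–17, in 10–20% DMSO in arachis oil. T/C% is treated tumor volume over control tumor volume × 100.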

Compound	Antitumor activity
CCc1nc(N)nc(N)c1-c1ccc(NCc2ccc(Cl)cc2)c([N+](=O)[O-])c1	13%
CCc1nc(N)nc(N)c1-c1ccc(NC)c([N+](=O)[O-])c1	20%
CCc1nc(N)nc(N)c1-c1ccc(NCc2ccc(C(F)(F)F)cc2)c([N+](=O)[O-])c1	12%
CCc1nc(N)nc(N)c1-c1ccc(NCc2ccccc2)c([N+](=O)[O-])c1	21%
CCc1nc(N)nc(N)c1-c1ccc(NCc2ccc(OC)cc2)c([N+](=O)[O-])c1	21%

system: Mus musculus; assay: Ratio of tumor volume of test(T) animals compared to control(C) animals x 100 T/C(%)] at a dose of 6.25 mg/kg/day; type: functional; conditions: not given; outline: as §3

Compound	Antitumor activity
CCc1nc(N)nc(N)c1-c1ccc(NCc2ccc(Cl)cc2)c([N+](=O)[O-])c1	20%
CCc1nc(N)nc(N)c1-c1ccc(NCc2ccc(OC)c(OC)c2)c([N+](=O)[O-])c1	9%
CCc1nc(N)nc(N)c1-c1ccc(NC)c([N+](=O)[O-])c1	35%
CCc1nc(N)nc(N)c1-c1ccc(NCc2ccc(C(F)(F)F)cc2)c([N+](=O)[O-])c1	20%
CCc1nc(N)nc(N)c1-c1ccc(NCc2ccccc2)c([N+](=O)[O-])c1	34%
CCc1nc(N)nc(N)c1-c1ccc(NCc2ccc(OC)cc2)c([N+](=O)[O-])c1	30%

system: Mus musculus; assay: Tumor volume in 16 days after tumor implantation at a dose of 50 mg/kg/day of compound; NM=Tumor not measurable; type: functional, organism-based; conditions: not given; outline: as §2

Compound	Tumor volume
CCc1nc(N)nc(N)c1-c1ccc(NC)c([N+](=O)[O-])c1	Not measurable

system: Mus musculus; assay: Tumor volume in 20 days after tumor implantation at a dose of 3.125 mg/kg/day; type: functional; conditions: not given; outline: as §2

Compound	Tumor volume
CCc1nc(N)nc(N)c1-c1ccc(NCc2ccc(Cl)cc2)c([N+](=O)[O-])c1	552 mm**3
CCc1nc(N)nc(N)c1-c1ccc(NC)c([N+](=O)[O-])c1	822 mm**3
CCc1nc(N)nc(N)c1-c1ccc(NCc2ccc(C(F)(F)F)cc2)c([N+](=O)[O-])c1	627 mm**3
CCc1nc(N)nc(N)c1-c1ccc(NCc2ccccc2)c([N+](=O)[O-])c1	443 mm**3
CCc1nc(N)nc(N)c1-c1ccc(NCc2ccc(OC)cc2)c([N+](=O)[O-])c1	831 mm**3

target: T1, Dihydrofolate reductase (Rattus norvegicus, UniProt Q920D2); assay: In vitro inhibitory concentration against rat liver dihydrofolate reductase(DHFR); conditions: read-out: I50
T1 sequence (Q920D2 whole entry): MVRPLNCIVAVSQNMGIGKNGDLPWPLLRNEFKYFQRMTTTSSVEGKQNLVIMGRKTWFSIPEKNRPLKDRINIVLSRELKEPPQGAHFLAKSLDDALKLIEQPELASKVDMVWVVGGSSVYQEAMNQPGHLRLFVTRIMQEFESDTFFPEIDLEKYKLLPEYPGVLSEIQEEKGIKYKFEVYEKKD
Outline: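 Partially purified rat liver DHFR, prepared by the Bertino and Fischer method, assayed spectrophotometrically at 340 nm. I50 is the final inhibitor concentration that cuts the reaction rate to 50% of the uninhibited rate. […] Inhibitors were dissolved in 0.1 M HCl or 95% ethanol.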

Compound	IC50
CCc1nc(N)nc(N)c1-c1ccc(NCc2ccc(OC)cc2)c([N+](=O)[O-])c1	20 nM

system: Mus musculus; assay: Mean of weight gain from day 0 to day 24 at a dose of 12.5 mg/kg/day of compound; type: functional; set-up: unit not given here; conditions: not given; outline: as §1

Compound	Weight change
CCc1nc(N)nc(N)c1-c1ccc(NCc2ccc(Cl)cc2)c([N+](=O)[O-])c1	2.9
CCc1nc(N)nc(N)c1-c1ccc(NC)c([N+](=O)[O-])c1	2.1
CCc1nc(N)nc(N)c1-c1ccc(NCc2ccc(C(F)(F)F)cc2)c([N+](=O)[O-])c1	2
CCc1nc(N)nc(N)c1-c1ccc(NCc2ccccc2)c([N+](=O)[O-])c1	1.6
CCc1nc(N)nc(N)c1-c1ccc(NCc2ccc(OC)cc2)c([N+](=O)[O-])c1	2.3

system: Mus musculus; assay: Mean of weight gain from day 0 to day 24 at a dose of 25 mg/kg/day of compound; type: functional; set-up: unit not given here; conditions: not given; outline: as §1

Compound	Weight change
CCc1nc(N)nc(N)c1-c1ccc(NC)c([N+](=O)[O-])c1	2.1
CCc1nc(N)nc(N)c1-c1ccc(NCc2ccc(C(F)(F)F)cc2)c([N+](=O)[O-])c1	6.2
CCc1nc(N)nc(N)c1-c1ccc(NCc2ccccc2)c([N+](=O)[O-])c1	1.7
CCc1nc(N)nc(N)c1-c1ccc(NCc2ccc(OC)cc2)c([N+](=O)[O-])c1	0.2

system: Mus musculus; assay: Tumor volume in 24 days after tumor implantation at a dose of 25 mg/kg/day of compound; type: functional; conditions: not given; outline: as §2

Compound	Tumor volume
CCc1nc(N)nc(N)c1-c1ccc(NC)c([N+](=O)[O-])c1	220 mm**3

system: Mus musculus; assay: Tumor volume in 24 days after tumor implantation at a dose of 3.125 mg/kg/day; type: functional; conditions: not given; outline: as §2

Compound	Tumor volume
CCc1nc(N)nc(N)c1-c1ccc(NCc2ccc(Cl)cc2)c([N+](=O)[O-])c1	873 mm**3
CCc1nc(N)nc(N)c1-c1ccc(NCc2ccc(OC)c(OC)c2)c([N+](=O)[O-])c1	371 mm**3
CCc1nc(N)nc(N)c1-c1ccc(NC)c([N+](=O)[O-])c1	1407 mm**3
CCc1nc(N)nc(N)c1-c1ccc(NCc2ccc(C(F)(F)F)cc2)c([N+](=O)[O-])c1	948 mm**3
CCc1nc(N)nc(N)c1-c1ccc(NCc2ccccc2)c([N+](=O)[O-])c1	1454 mm**3
CCc1nc(N)nc(N)c1-c1ccc(NCc2ccc(OC)cc2)c([N+](=O)[O-])c1	1482 mm**3

system: Mus musculus; assay: Ratio of tumor volume of test(T) animals compared to control(C) animals x 100 T/C(%)] at a dose of 3.125 mg/kg/day; type: functional; conditions: not given; outline: as §3

Compound	Antitumor activity
CCc1nc(N)nc(N)c1-c1ccc(NCc2ccc(Cl)cc2)c([N+](=O)[O-])c1	29%
CCc1nc(N)nc(N)c1-c1ccc(NCc2ccc(OC)c(OC)c2)c([N+](=O)[O-])c1	10%
CCc1nc(N)nc(N)c1-c1ccc(NC)c([N+](=O)[O-])c1	61%
CCc1nc(N)nc(N)c1-c1ccc(NCc2ccc(C(F)(F)F)cc2)c([N+](=O)[O-])c1	40%
CCc1nc(N)nc(N)c1-c1ccc(NCc2ccccc2)c([N+](=O)[O-])c1	53%
CCc1nc(N)nc(N)c1-c1ccc(NCc2ccc(OC)cc2)c([N+](=O)[O-])c1	50%

system: Mus musculus; assay: Mean of weight gain from day 0 to day 24 at a dose of 6.25 mg/kg/day; type: functional; set-up: unit not given here; conditions: not given; outline: as §1

Compound	Weight change
CCc1nc(N)nc(N)c1-c1ccc(NCc2ccc(Cl)cc2)c([N+](=O)[O-])c1	3.3
CCc1nc(N)nc(N)c1-c1ccc(NCc2ccc(OC)c(OC)c2)c([N+](=O)[O-])c1	0.9
CCc1nc(N)nc(N)c1-c1ccc(NC)c([N+](=O)[O-])c1	3.3
CCc1nc(N)nc(N)c1-c1ccc(NCc2ccc(C(F)(F)F)cc2)c([N+](=O)[O-])c1	2.3
CCc1nc(N)nc(N)c1-c1ccc(NCc2ccccc2)c([N+](=O)[O-])c1	2.1
CCc1nc(N)nc(N)c1-c1ccc(NCc2ccc(OC)cc2)c([N+](=O)[O-])c1	3.6

system: Mus musculus; assay: Tumor volume in 20 days after tumor implantation at a dose of 6.25 mg/kg/day of compound; type: functional; conditions: not given; outline: as §2

Compound	Tumor volume
CCc1nc(N)nc(N)c1-c1ccc(NC)c([N+](=O)[O-])c1	640 mm**3
CCc1nc(N)nc(N)c1-c1ccc(NCc2ccccc2)c([N+](=O)[O-])c1	301 mm**3
CCc1nc(N)nc(N)c1-c1ccc(NCc2ccc(OC)cc2)c([N+](=O)[O-])c1	416 mm**3

system: Mus musculus; assay: Tumor volume in 24 days after tumor implantation at a dose of 12.5 mg/kg/day; type: functional; conditions: not given; outline: as §2

Compound	Tumor volume
CCc1nc(N)nc(N)c1-c1ccc(NCc2ccc(Cl)cc2)c([N+](=O)[O-])c1	380 mm**3
CCc1nc(N)nc(N)c1-c1ccc(NC)c([N+](=O)[O-])c1	462 mm**3
CCc1nc(N)nc(N)c1-c1ccc(NCc2ccc(C(F)(F)F)cc2)c([N+](=O)[O-])c1	265 mm**3
CCc1nc(N)nc(N)c1-c1ccc(NCc2ccccc2)c([N+](=O)[O-])c1	586 mm**3
CCc1nc(N)nc(N)c1-c1ccc(NCc2ccc(OC)cc2)c([N+](=O)[O-])c1	636 mm**3

system: Mus musculus; assay: Ratio of tumor volume of test(T) animals compared to control(C) animals x 100 T/C(%)] at a dose of 25 mg/kg/day; type: functional; conditions: not given; outline: as §3

Compound	Antitumor activity
CCc1nc(N)nc(N)c1-c1ccc(NC)c([N+](=O)[O-])c1	10%
CCc1nc(N)nc(N)c1-c1ccc(NCc2ccc(C(F)(F)F)cc2)c([N+](=O)[O-])c1	<8%
CCc1nc(N)nc(N)c1-c1ccc(NCc2ccccc2)c([N+](=O)[O-])c1	<8%
CCc1nc(N)nc(N)c1-c1ccc(NCc2ccc(OC)cc2)c([N+](=O)[O-])c1	<8%
